In the library only some 1.7% were active in any assay of this set; here they are far more common.
Runt-SMMHC FRET – inhibitors of RUNX1 Runt–CBFb-SMMHC binding, primary screen, biochemical, FRET, Cerulean-Runt, Venus-CBFb-SMMHC, uHTS; AID 1434, 2008; Runt-related transcription factor 1 (Homo sapiens) + Core-binding factor subunit beta …; Cerulean-Runt/Venus-CBFb-SMMHC FRET ratio 530/480, 1 h; inhibition, % at 20 µM; 220,000 compounds, 0.74% hits;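 active means mean inhibition across duplicate retests at 20 µM reaching about 50%, limit read from the data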;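 further: 0% = DMSO wells and 100% = wells with excess untagged CBFb-SMMHC; inhibitors lower the FRET ratio by blocking Runt binding to CBFb-SMMHC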
RanGTP-Imp inh – inhibitors of RanGTP-importin-beta interaction, primary screen, biochemical, FRET, CFP-Ran, YFP-importin-beta, homogeneous. inhibition, % (concentration not given with the values). 300,000 compounds, 1.1% hits. cell-free CFP-Ran/YFP-importin-beta FRET ratio. Ran GTPase (GTP-bound) - importin-beta complex. AID 2216, 2009;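 active means more than half of the replicate wells show a fall in the fluorescence ratio signal beyond about 16%, limit read from the data, passing the limit was not always enough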;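 further: 0% = DMSO wells and 100% = Ran loaded with GDP instead of GTP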
Hck-Nef inh – inhibitors of Nef-activated human Hck kinase, primary screen, biochemical, Z-Lyte FRET, 384-well, Hck-YEEI. Tyrosine-protein kinase HCK (Homo sapiens), P08631. Recombinant Hck-YEEI plus Nef, Z-Lyte FRET kinase assay. inhibition, % at 20 µM. 220,000 compounds, 0.68% hits;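 active means Hck-Nef kinase inhibition above about 50%, limit read from the data; inactive means inhibition below that limit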;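 further: 0% = DMSO with Hck plus Nef and 100% = Hck alone without Nef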
Target sequence (P08631 whole entry, looked up): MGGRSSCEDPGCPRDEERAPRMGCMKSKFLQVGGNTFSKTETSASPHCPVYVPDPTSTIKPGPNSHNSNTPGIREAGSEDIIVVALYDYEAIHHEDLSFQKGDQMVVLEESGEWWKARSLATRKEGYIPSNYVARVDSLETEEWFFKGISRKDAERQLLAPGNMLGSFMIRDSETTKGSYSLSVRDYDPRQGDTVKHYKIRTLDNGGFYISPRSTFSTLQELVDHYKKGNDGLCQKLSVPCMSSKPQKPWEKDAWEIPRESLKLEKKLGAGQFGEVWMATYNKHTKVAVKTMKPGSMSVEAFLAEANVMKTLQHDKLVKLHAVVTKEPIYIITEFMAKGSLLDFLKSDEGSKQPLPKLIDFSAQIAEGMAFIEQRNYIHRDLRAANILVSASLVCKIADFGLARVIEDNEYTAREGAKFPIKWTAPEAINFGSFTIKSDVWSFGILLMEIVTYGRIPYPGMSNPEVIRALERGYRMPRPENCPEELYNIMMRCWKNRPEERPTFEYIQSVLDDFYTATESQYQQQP
Runt-CBFb FRET – inhibitors of RUNX1 Runt–CBFb binding, primary screen, biochemical, FRET, Cerulean-Runt, Venus-CBFb, uHTS | inhibition, % at 20 µM | Cerulean-Runt/Venus-CBFb FRET ratio 530/480, 1 h | Runt-related transcription factor 1 (Homo sapiens) + Core-binding factor subunit beta … | 220,000 compounds, 0.46% hits;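 active means inhibition over about 50% at 20 µM in the single-dose screen, limit read from the data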;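 further: 0% = DMSO wells and 100% = excess unlabeled CBFb competitor control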
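Schedule: protein complex preformed 1 h, compound exposure 1 h, room temperature, dark; test system: Cerulean-labeled Runt domain protein; amount: 100 nM per protein; buffer or medium: Tris 50 mM pH 7.5, KCl, K2SO4, 0.01% BSA; read-out: loss of energy transfer signal; detection: FRET fluorescence; controls: 5 µM unlabeled CBFb as full-inhibition high control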
Hck-Nef confirm – retest of Hck:Nef kinase inhibitor hits, confirmation, biochemical, Z-Lyte FRET, 384-well, p-Tyr peptide counterscreen; shares compounds with Hck-Nef inh; Recombinant Hck-YEEI:Nef, Z-Lyte FRET kinase assay; calls only at 10 µM; 1,300 compounds, 28% hits;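 active means average inhibition of at least 50%, with Z-scores no higher than 3 in both the phospho-tyrosine peptide and fluorescence counterscreens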
The depositor's hits bear a star; i = inactive; ? = inconclusive; / = no result shown; + = active, no number.

SMILES	Runt-SMMHC FRET	RanGTP-Imp inh	Hck-Nef inh	Runt-CBFb FRET	Hck-Nef confirm
CN=c1scc(-c2ccco2)n1/N=C/c1ccc(O)c(O)c1	9	-2	51*	7	i
COc1ccc(S(=O)(=O)n2nc(C)cc2C)c(C)c1C	0	-3	0	2	/
COc1cc(/C=C/c2sc3ccccc3[n+]2CCCS(=O)(=O)[O-])ccc1O	-233	-120	65*	-95	i
COCCCn1c(C(=O)N2CC(C)OC(C)C2)cc2c(=O)n3cccc(C)c3nc21 (centres undefined)	/	2	/	/	/
CCOC(=O)c1cc(-c2ccccc2)sc1NC(=O)COC(=O)c1cccc(S(N)(=O)=O)c1	-56	-2	58*	-49	+
O=C(NC1CCN(S(=O)(=O)c2ccc(F)cc2)CC1)c1cccc(F)c1	/	-2	/	/	/
Cc1cc(=O)oc2c(CN(CC(C)C)CC(C)C)c(O)ccc12	77*	0	63*	42	/
CCc1ccccc1NC(=O)N1CCc2ccccc21	0	-2	8	1	/
CS(=O)(=O)N1CCN(c2ccc(NC(=O)c3ccccc3)cc2)CC1	-2	-1	24	-1	/
CCN(CCS(=O)(=O)c1ccc(Cl)cc1)C(=O)Nc1ccc(Cl)cc1	-6	0	-4	2	/
CCN1C(=O)CC(c2ccc(OC(C)C)cc2)C1=O (centres undefined)	/	1	/	/	/
CCOc1ccc2[nH]c3ncccc3c(=O)c2c1	/	34*	/	/	/
Cc1ccc(-c2nn(C(C)(C)C)c3ncnc(NS(=O)(=O)c4ccc([N+](=O)[O-])cc4)c23)cc1	-5	4	46	-2	/
O=C(NCCc1ccccc1)c1nccc2ccccc12	/	-2	/	/	/
COC(=O)c1sc(N2C(=O)C(O)=C(C(=O)c3ccc(C)o3)C2c2cc(OC)ccc2OC)nc1C (centres undefined)	/	-1	/	/	/
Cc1cccc(NC(=O)Cn2c(O)c(N=NC(=O)c3ccccc3O)c3ccccc32)c1	-31	3	51*	-13	+
Cn1cc(C(=O)c2cccc(Cl)c2)cc1/C=N\O	-2	-1	-23	0	/
N=C1/C(=C/c2ccc(-c3cccc(C(=O)O)c3)o2)C(=O)N=C2SC=C(c3ccccc3)N12	-97	-7	91*	-35	+
COc1cc(C)ccc1OCCOCCOc1ccc([N+](=O)[O-])cc1	-1	3	-1	-1	/
Cc1c(Cl)sn(-c2ccc(Cl)cc2)c1=O	53*	/	-107	29	/
Cc1nnc(SCC(=O)N2N=C(c3ccc(Cl)cc3)CC2c2ccco2)[nH]c1=O (centres undefined)	25	-1	50*	23	i
O=C(O)c1cccc(S(=O)(=O)Nc2ccc3[nH]c(=O)[nH]c3c2)c1	-16	16*	28	-2	/
CCOc1cc(C2C(C#N)=C(N)SC(N)=C2C#N)ccc1OCCN1CCOCC1	15	?	1	24	/
COc1cc(C=O)cc(Cl)c1OC(=O)N1CCOCC1	/	3	/	/	/
COc1ccc(C2=NN(C(=O)CCCC(=O)O)C(c3cn(-c4ccccc4)nc3-c3ccccc3)C2)cc1 (centres undefined)	-3	7	109*	3	+
SMILES	Runt-SMMHC FRET	RanGTP-Imp inh	Hck-Nef inh	Runt-CBFb FRET	Hck-Nef confirm
NS(=O)(=O)c1cccnc1Nc1c(Cl)cccc1Cl	0	10	6	-1	/
COC(=O)C(c1ccccc1)N(Cc1cccc(CN(C(C(=O)OC)c2ccccc2)S(C)(=O)=O)c1)S(C)(=O)=O (centres undefined)	/	1	/	/	/
Clc1ccc(C2=NN(c3ccccc3)C(c3ccco3)C2)cc1 (centres undefined)	84	8	60*	16	i
COc1cc(/C=C/C(=O)OCC(=O)Nc2ccc(C)cc2[N+](=O)[O-])ccc1O	-6	4	60*	-2	i
O=C(c1cnn(C(=O)COc2ccc(Cl)cc2)c1)c1ccccc1O	2	2	50*	-2	+
CCN(CC)CCC(c1ccc2c(c1)OCO2)c1c(O)cc(OC)cc1OC (centres undefined)	1	-2	17	3	/
N=c1c(C(=O)NC2CCCCC2)cc2c(=O)n3ccccc3nc2n1CCc1ccccc1	/	161*	/	/	/
COc1ccc(NS(=O)(=O)c2cccc(C(=O)N/N=C(\C)c3ccc(-n4ccnc4)cc3)c2)cc1	-8	-2	59*	2	i
CC1(C(=O)O)Sc2[nH]c(=O)sc2C2c3ccccc3OC(=O)C21 (centres undefined)	2	48*	-1	13	/
CCOC(=O)N1CCN(C(=O)c2cn(C)c3ccc(S(=O)(=O)N4CCOCC4)cc3c2=O)CC1	/	4	/	/	/
COc1ccc(-c2coc3c(C)c4oc(=O)c(CCC(=O)O)c(C)c4cc23)cc1	/	2	/	/	/
COc1cc2ncnc(NCc3ccc(C)o3)c2cc1OC	9	3	78*	13	i
CCOC(=O)CNC(=O)CSc1nnc(CCc2nc3ccccc3[nH]2)n1C	/	2	/	/	/
CCOc1cc(C(=O)Nc2ccncc2)cc(OCC)c1OCC	/	-3	19	/	/
COc1ccccc1N1CCN(Cc2cccs2)CC1	0	8	0	2	/
Cc1ccc(Nc2nc(N)nc(CCl)n2)cc1	2	1	-2	1	/
Oc1[nH]c2ccccc2c1N=Nc1ncnc2c1oc1ccccc12	-11	-6	56*	-2	i
Cc1cccc(/C=C(\C(=O)C(=O)O)c2ccc3ccccc3n2)c1	73*	29*	40	24	/
Nc1c(C(=O)NC2CC2)sc2nc3c(c(-c4ccco4)c12)CC/C3=C/c1ccco1	-19	/	85*	27	i
C=CCn1c(SCC(=O)Nc2sccc2C#N)nc2sc(C)c(C)c2c1=O	4	4	63*	0	+
CCN1CCCc2cc(CN(CCN3CCOCC3)C(=S)Nc3ccc(OC)c(Cl)c3)ccc21	4	6	22	2	/
CCN(CC)c1ccc(-c2nn3c(-c4ccccc4OC)nnc3s2)cc1	26	8	51*	5	i
O=c1c2c(-c3ccc(Cl)cc3)csc2ncn1/N=C/c1cccc([N+](=O)[O-])c1O	-2	4	89*	-4	+
Cc1ccc(-n2cccc2/C=C2\C(=N)N3N=C(c4ccco4)SC3=NC2=O)cc1	-56	/	70*	-21	+
CCOC(=O)/C(C#N)=C(C)/C=C1\Sc2ccccc2N1CC	-40	19*	3	-37	/
